Laboratory results reported in publication PMC2895766 (Journal of medicinal chemistry, 2010).

What was measured:
mice = conditions: cited from earlier work
[1] = tested on: α1*-, α3β4*-, α4β2-, or α4β4-nAChR; assay type: cell-based, human; conditions: highest concentration tested 100 μM
[2] = target: human NE transporters [h(NET)] (Homo sapiens, UniProt P23975); experiment: Inhibition of [3H]norepinephrine uptake in HEK293 cells expressing hNET; assay type: cell-based; conditions: ratio of IC50 values
α4β2-nAChR = α4β2-nAChR (Homo sapiens, UniProt P17787+P43681); experiment: 86Rb+ efflux assay, antagonism of carbamylcholine response, SH-EP1-hα4β2 cells; assay type: cell-based
[3] = tested on: nicotine-mediated antinociception (tail-flick); experiment: Tail-flick test, blockade of nicotine-induced antinociception; assay type: in vivo; conditions: mice
Method in brief: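 Mice got saline or test compound 15 min before nicotine (2.5 mg/kg s.c.) and were tested 5 min after nicotine. Radiant heat was applied to the upper tail with a 10 s cutoff, and a pre-treatment control latency (2–4 s) was taken for each mouse. Blockade was scored as %MPE = [(test − control)/(10 − control)] × 100 and expressed as AD50 in mg/kg.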

Chain of α4β2-nAChR (P43681 29-627 limits assumed): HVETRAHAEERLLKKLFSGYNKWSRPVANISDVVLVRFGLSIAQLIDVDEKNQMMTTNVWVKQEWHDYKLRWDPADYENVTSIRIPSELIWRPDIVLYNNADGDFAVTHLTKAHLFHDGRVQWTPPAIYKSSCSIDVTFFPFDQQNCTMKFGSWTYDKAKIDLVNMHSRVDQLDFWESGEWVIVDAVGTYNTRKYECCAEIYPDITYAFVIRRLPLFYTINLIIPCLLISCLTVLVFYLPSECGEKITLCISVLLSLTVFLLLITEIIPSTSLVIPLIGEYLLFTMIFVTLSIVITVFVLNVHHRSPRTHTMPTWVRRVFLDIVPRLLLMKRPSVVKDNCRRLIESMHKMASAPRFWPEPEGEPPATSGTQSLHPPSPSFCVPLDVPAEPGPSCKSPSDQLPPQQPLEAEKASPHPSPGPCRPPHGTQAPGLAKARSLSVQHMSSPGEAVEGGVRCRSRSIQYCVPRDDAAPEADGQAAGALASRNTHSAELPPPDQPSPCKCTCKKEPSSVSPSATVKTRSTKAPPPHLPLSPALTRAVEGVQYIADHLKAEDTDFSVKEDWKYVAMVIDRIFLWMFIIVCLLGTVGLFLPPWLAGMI
Chain of α4β2-nAChR (P17787 26-502): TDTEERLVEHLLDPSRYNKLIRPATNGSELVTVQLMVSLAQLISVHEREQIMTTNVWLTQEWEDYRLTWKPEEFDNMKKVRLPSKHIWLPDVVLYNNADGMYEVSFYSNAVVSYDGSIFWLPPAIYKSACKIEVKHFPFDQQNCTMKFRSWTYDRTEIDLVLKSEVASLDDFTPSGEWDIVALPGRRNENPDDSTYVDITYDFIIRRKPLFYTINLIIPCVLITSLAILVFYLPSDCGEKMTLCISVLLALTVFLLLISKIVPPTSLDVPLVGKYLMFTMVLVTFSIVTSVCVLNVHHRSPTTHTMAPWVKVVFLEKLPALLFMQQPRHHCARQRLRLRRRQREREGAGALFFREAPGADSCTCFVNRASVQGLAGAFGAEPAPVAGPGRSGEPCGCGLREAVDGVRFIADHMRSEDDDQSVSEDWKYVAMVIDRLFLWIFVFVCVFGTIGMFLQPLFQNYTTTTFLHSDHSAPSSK
Chain of human NE transporters [h(NET)] (P23975 whole entry): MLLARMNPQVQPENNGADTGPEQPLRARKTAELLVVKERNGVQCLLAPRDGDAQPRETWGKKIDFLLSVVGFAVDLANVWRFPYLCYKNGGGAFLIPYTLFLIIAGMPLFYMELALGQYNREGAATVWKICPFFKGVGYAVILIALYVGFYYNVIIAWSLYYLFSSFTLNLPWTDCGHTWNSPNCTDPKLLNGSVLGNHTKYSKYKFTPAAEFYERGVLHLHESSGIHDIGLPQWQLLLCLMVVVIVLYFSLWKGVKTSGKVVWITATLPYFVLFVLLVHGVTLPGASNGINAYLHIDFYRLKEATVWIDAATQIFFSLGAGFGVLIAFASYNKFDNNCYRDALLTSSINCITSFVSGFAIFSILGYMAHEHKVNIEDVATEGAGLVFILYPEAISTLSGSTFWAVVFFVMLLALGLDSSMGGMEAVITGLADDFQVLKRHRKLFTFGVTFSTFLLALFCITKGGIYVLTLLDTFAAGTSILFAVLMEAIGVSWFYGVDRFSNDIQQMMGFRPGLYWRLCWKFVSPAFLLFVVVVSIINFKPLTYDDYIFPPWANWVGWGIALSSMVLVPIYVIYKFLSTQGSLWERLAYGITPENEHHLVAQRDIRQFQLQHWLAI

SMILES | extent of antagonism at all nAChR subtypes tested [1] | also measured
C[C@H]1NC(C)(C)CO[C@]1(O)c1cccc(Cl)c1 (racemic) [racemic hydroxybupropion] | – | convulsions after i.p. administration (mice): induced convulsions
C[C@H]1NC(C)(C)CO[C@]1(O)c1cccc(Cl)c1 [(2R,3R)-4a, (2R,3R)-2-(3-Chlorophenyl)-3,5,5-trimethylmorpholin-2-ol, reference compound] | full antagonist | –
C[C@@H]1NC(C)(C)CO[C@@]1(O)c1cccc(Cl)c1 [(2S,3S)-4a, (2S,3S)-2-(3-Chlorophenyl)-3,5,5-trimethylmorpholin-2-ol, reference compound] | full antagonist | times more potent than 2 in inhibiting NE uptake [2]: 7.7 times
C[C@@H]1NC(C)(C)CO[C@@]1(O)c1cccc(F)c1 [Compound 4c, (2S,3S)-2-(3-Fluorophenyl)-3,5,5-trimethylmorpholin-2-ol] | block all nAChR function at an adequately high concentration | –
C[C@@H]1NC(C)(C)CO[C@@]1(O)c1cccc(Br)c1 [Compound 4d, (2S,3S)-2-(3-Bromophenyl)-3,5,5-trimethylmorpholin-2-ol] | block all nAChR function at an adequately high concentration | selectivity for inhibition of α4β2-nAChR over NE uptake inhibition (α4β2-nAChR): ~ 1.7 fold
C[C@@H]1NC(C)(C)CO[C@@]1(O)c1cccc([N+](=O)[O-])c1 [Compound 4g, (2S,3S)-2-(3-Nitrophenyl)-3,5,5-trimethylmorpholin-2-ol] | block all nAChR function at an adequately high concentration | –
C[C@@H]1NC(C)(C)CO[C@@]1(O)c1cccc2ccccc12 [Compound 4q, (2S,3S)-2-(Naphthalen-1-yl)-3,5,5-trimethylmorpholin-2-ol] | – | fold higher activity in the tail-flick assay than (2S,3S)-4a [3]: ~ 5 fold
C[C@@H]1NC(C)(C)CO[C@@]1(O)c1ccc2ccccc2c1 [Compound 4r, (2S,3S)-2-(Naphthalen-2-yl)-3,5,5-trimethylmorpholin-2-ol] | – | fold higher activity in the tail-flick assay than (2S,3S)-4a [3]: ~ 5 fold
CCC[C@@H]1NC(C)(C)CO[C@@]1(O)c1cccc(Cl)c1 [Compound 4t, (2S,3S)-2-(3-Chlorophenyl)-5,5-dimethyl-3-propyl-morpholin-2-ol] | full antagonist | –
